These results are taken from ChEMBL document CHEMBL2424622, “Development of amino-pyrimidine inhibitors of c-Jun N-terminal kinase (JNK): kinase profiling guided optimization of a 1,2,3-benzotriazole lead” (Bioorg Med Chem Lett, 2013).

Test [1] has as its target T1, Atypical kinase COQ8B, mitochondrial (Homo sapiens) (UniProt Q96D53).
T1 sequence (whole entry): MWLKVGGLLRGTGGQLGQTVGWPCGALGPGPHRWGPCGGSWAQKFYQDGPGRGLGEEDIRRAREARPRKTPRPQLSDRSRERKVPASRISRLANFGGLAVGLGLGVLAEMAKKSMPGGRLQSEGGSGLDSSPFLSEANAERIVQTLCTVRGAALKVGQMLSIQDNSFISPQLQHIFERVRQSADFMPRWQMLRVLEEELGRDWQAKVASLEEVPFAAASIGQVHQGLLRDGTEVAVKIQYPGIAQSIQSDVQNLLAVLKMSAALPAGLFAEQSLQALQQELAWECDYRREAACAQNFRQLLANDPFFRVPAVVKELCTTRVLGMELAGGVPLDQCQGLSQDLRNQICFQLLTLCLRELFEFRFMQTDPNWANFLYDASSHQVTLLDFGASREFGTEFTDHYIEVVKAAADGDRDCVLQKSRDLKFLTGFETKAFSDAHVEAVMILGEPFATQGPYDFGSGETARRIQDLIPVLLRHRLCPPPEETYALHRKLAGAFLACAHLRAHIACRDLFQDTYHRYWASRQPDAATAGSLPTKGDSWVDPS
Put plainly: Competitive binding affinity to ADCK4 (unknown origin) at 10 uM in presence of ATP relative to control.

Test [2] has as its target Serine/threonine-protein kinase 26 (Homo sapiens) (UniProt Q9P289). In words: Competitive binding affinity to MST4 (unknown origin) at 10 uM in presence of ATP relative to control.
Test [3] concerns the target Maternal embryonic leucine zipper kinase (Homo sapiens) (UniProt Q14680). Put plainly: Competitive binding affinity to MELK (unknown origin) at 10 uM in presence of ATP relative to control.
For test [4], the target named is T2, Serine/threonine-protein kinase RIO1 (Homo sapiens) (UniProt Q9BRS2).
T2 sequence (whole entry): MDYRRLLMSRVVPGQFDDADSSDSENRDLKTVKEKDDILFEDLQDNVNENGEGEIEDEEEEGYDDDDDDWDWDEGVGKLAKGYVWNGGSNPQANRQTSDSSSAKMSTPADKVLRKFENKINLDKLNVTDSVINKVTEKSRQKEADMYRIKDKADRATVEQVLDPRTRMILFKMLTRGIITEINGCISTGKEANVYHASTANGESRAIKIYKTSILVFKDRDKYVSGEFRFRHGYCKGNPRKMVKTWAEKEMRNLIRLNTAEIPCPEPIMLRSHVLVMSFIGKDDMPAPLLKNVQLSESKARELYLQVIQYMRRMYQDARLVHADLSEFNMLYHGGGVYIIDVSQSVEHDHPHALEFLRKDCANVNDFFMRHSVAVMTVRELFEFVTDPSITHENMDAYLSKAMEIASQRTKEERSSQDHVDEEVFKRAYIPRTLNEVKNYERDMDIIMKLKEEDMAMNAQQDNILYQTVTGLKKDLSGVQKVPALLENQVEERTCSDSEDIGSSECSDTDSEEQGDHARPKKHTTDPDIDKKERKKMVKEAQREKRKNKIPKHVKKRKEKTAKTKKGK
Put plainly: Competitive binding affinity to RIOK1 (unknown origin) at 10 uM in presence of ATP relative to control.

Test [5] has as its target Serine/threonine-protein kinase PLK1 (Homo sapiens) (UniProt P53350). In words: Competitive binding affinity to PLK1 (unknown origin) at 10 uM in presence of ATP relative to control.
Test [6] has as its target Serine/threonine-protein kinase N1 (Homo sapiens) (UniProt Q16512). Put plainly: Competitive binding affinity to PKN1 (unknown origin) at 10 uM in presence of ATP relative to control.
Test [7] deals with T3, Muscle, skeletal receptor tyrosine-protein kinase (Homo sapiens) (UniProt O15146).
T3 sequence (whole entry): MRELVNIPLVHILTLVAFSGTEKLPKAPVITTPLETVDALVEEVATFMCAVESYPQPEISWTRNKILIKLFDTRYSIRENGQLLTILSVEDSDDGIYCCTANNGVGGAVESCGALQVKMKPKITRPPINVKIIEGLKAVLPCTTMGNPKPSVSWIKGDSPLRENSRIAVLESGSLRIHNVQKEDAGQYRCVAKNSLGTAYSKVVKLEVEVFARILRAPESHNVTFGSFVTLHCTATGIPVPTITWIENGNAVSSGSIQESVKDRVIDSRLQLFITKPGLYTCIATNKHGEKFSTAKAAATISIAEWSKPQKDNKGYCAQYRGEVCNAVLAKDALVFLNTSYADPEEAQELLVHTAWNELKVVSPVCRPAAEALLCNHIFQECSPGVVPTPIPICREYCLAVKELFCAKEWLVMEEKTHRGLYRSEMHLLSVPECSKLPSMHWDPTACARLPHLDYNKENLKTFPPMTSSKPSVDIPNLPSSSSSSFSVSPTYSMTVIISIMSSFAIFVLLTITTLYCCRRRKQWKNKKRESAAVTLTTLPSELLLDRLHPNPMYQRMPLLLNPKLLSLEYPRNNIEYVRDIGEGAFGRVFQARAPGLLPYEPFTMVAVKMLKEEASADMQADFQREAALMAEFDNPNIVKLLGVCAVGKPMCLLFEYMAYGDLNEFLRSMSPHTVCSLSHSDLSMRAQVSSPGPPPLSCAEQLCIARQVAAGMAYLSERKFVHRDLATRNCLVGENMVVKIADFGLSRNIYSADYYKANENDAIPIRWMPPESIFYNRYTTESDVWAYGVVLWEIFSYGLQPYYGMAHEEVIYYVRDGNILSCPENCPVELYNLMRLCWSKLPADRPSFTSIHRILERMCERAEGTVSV
In words: Competitive binding affinity to MUSK (unknown origin) at 10 uM in presence of ATP relative to control. The gist of the method:
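In vitro ATP-site competition binding assay across a diverse panel of 128 kinases, with compound tested at a single concentration. Kinase selectivity scores (S15) were calculated from the panel profiles.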

Sequence of Serine/threonine-protein kinase N1 (Homo sapiens) (Q16512 2-942 limits assumed): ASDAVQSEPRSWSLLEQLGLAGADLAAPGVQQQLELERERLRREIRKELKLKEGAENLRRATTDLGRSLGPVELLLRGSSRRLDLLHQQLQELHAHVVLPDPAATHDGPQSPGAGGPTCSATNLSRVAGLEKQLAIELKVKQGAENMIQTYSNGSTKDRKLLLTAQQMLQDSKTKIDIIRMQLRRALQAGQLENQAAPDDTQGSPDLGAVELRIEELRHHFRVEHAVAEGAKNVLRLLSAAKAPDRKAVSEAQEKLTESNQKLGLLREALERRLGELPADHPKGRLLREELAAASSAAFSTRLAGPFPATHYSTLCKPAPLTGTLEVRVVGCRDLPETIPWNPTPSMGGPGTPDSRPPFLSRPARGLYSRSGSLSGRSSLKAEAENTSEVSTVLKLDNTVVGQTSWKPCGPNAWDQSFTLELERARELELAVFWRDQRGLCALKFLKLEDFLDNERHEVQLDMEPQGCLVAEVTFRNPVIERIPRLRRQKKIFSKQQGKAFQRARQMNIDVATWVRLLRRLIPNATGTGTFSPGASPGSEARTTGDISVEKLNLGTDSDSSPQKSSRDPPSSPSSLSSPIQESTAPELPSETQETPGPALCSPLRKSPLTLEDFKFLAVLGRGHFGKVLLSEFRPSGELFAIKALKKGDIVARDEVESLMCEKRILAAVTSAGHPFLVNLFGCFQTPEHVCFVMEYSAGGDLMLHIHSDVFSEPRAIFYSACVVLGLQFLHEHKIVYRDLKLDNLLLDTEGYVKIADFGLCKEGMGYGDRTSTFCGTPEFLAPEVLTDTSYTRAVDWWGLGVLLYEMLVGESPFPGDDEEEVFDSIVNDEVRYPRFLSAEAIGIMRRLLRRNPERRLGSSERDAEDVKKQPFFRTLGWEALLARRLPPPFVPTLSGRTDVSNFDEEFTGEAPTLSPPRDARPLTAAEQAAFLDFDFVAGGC
Sequence of Serine/threonine-protein kinase 26 (Homo sapiens) (Q9P289 2-416 limits assumed): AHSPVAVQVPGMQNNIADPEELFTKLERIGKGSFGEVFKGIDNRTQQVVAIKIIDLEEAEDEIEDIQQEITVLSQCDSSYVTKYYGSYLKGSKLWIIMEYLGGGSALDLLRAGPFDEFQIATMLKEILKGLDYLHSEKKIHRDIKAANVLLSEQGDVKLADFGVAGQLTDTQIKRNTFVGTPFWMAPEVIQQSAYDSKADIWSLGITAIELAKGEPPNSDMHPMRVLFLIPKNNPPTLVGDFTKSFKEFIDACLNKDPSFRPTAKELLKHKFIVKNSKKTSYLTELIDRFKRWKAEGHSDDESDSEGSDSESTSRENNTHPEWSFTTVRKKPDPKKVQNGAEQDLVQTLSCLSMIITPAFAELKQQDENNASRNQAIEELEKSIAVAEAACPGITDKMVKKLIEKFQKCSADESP
Sequence of Maternal embryonic leucine zipper kinase (Homo sapiens) (Q14680 whole entry, looked up): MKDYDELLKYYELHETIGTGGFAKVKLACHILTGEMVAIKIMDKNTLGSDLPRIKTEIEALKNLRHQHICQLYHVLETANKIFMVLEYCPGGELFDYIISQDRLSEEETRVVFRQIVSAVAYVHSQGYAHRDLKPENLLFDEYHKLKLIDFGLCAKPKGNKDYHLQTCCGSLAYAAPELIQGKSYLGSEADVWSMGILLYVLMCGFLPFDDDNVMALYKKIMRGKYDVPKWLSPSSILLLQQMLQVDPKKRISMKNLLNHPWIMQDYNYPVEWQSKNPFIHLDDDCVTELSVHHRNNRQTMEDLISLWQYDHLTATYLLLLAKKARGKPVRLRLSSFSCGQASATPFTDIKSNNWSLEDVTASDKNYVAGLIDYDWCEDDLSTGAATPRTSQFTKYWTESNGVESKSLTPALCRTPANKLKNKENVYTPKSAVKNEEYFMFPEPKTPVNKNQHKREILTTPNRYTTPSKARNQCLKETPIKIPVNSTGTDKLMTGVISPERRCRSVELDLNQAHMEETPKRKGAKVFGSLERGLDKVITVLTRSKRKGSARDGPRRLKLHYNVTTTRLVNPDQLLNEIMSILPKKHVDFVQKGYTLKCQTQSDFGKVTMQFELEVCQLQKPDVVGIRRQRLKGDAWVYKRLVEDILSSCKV
Sequence of Serine/threonine-protein kinase PLK1 (Homo sapiens) (P53350 whole entry): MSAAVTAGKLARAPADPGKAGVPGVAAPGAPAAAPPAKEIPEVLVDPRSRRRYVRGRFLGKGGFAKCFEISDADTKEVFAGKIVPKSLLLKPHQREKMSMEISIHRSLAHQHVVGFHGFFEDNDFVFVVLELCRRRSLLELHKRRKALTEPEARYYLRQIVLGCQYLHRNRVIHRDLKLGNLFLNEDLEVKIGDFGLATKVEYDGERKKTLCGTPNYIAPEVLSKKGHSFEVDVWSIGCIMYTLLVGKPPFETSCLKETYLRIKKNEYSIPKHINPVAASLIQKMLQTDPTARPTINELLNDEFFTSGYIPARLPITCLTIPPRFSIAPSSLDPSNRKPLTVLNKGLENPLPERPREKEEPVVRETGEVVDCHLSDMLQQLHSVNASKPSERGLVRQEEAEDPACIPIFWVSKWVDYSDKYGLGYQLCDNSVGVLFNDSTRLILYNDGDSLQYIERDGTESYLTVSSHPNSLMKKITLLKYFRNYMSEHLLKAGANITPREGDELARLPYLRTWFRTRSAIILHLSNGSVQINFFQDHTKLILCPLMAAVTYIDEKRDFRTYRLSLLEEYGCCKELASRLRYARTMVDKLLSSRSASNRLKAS

As for `CS(=O)(=O)CCCOc1cccc2c1ccn2-c1ccnc(N[C@H]2CC[C@H](C(=O)N3CCC(O)CC3)CC2)n1`, the inhibition (usually the relative decrease from the control value, in per cent) in test [1] was more than 85%.
For the compound `O[C@H]1CC[C@H](Nc2nccc(-n3ccc4ccccc43)n2)CC1`, the inhibition in test [2] was 80%; in test [3], less than 50%; in test [1] it was 76%; in test [4] it was less than 50%; in test [5], less than 50%; in test [6], less than 50%. The inhibition in test [7] was less than 50%.
Regarding `O[C@H]1CC[C@H](Nc2nccc(-n3ncc4ccccc43)n2)CC1`, the inhibition was 76% in test [2]; 74% in test [3]; 79% in test [1]; less than 50% in test [4]; less than 50% in test [5]; less than 50% in test [6]. In addition, in test [7], the inhibition is less than 50%.
For the compound `O[C@H]1CC[C@H](Nc2nccc(-c3n[nH]c4ccccc34)n2)CC1`, the inhibition was 94% in test [2]; 94% in test [3]; 74% in test [1]; less than 50% in test [5]; less than 50% in test [7].
Take `O[C@H]1CC[C@H](Nc2nccc(-n3nnc4ccccc43)n2)CC1`: the inhibition is 79% in test [2]; 94% in test [3]; 70% in test [1]; less than 50% in test [4]; less than 50% in test [5]; less than 50% in test [6]. The inhibition in test [7] was less than 50%.
